# Active and inactive are the calls of the source. The calls are words filed in the database; no cut-off is given here.
# Experiments:
# [1] = system: Mus musculus; assay: Analgesic activity in sc dosed Swiss-Webster mouse after 30 mins; type: functional; conditions: 0.5 h
# [2] = system: Mus musculus; assay: Analgesic activity in Swiss-Webster mouse assessed as time required for sustainance of activity at 100 mg/kg, sc; type: functional; conditions: route subcutaneous
# [3] = system: Mus musculus; assay: Inhibition of morphine sulfate-induced analgesic activity in Swiss-Webster mouse at 100 mg/kg, sc after 1 hr; type: functional, organism-based; design: dose 100 mg/kg
# Summary of the method: (§1)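 Male Swiss-Webster mice, 20–25 g. Challenge was 10 mg/kg morphine sulfate in 8–10 mice, read by the modified D'Amour–Smith test. Where block was seen, morphine ED50 (95% limits) was found by Litchfield–Wilcoxon.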
# [4] = system: Mus musculus; assay: Analgesic activity in Swiss-Webster mouse assessed as time required for sustainance of activity at 15 mg/kg, sc; type: functional; conditions: route subcutaneous
# [5] = species on record: Mus musculus; assay: Narcotic agonist activity in morphine-dependent mouse assessed as suppression of abstinence; type: functional, organism-based
# Summary of the method: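 Single-dose suppression test in morphine-dependent mice after withdrawal (method of Takemori et al.); compound given sc.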
# [6] = system: Mus musculus; assay: Analgesic activity in sc dosed Swiss-Webster mouse time of peak effect; type: functional
# [7] = system: Mus musculus; assay: Inhibition of morphine sulfate-induced analgesic activity in Swiss-Webster mouse at 100 mg/kg, sc after 2 hrs; type: functional, organism-based; design: dose 100 mg/kg; summary of the method: as §1
# [8] = system: Mus musculus; assay: Inhibition of morphine sulfate-induced analgesic activity in Swiss-Webster mouse at 100 mg/kg, sc after 3 hrs; type: functional, organism-based; design: dose 100 mg/kg; summary of the method: as §1
# [9] = system: Mus musculus; assay: Analgesic activity in Swiss-Webster mouse assessed as time required for sustainance of activity at 5 mg/kg, sc; type: functional; conditions: route subcutaneous
# [10] = system: Mus musculus; assay: Analgesic activity in Swiss-Webster mouse assessed as time required for sustainance of activity at 40 mg/kg, sc; type: functional; conditions: route subcutaneous
# [11] = system: Mus musculus; assay: Inhibition of morphine sulfate-induced analgesic activity in Swiss-Webster mouse at 40 mg/kg, sc after 3 hrs; type: functional, organism-based; design: dose 40 mg/kg; summary of the method: as §1
# [12] = system: Mus musculus; assay: Ratio of morphine ED50 to compound ED50 for sc dosed Swiss-Webster mouse; type: functional
# [13] = target: T1, Opioid receptors; mu/kappa/delta (Homo sapiens, UniProt P41145+P41143+P35372); assay: Displacement of [3H]naloxone from opiate receptor (unknown origin) after 10 mins
# T1 sequence (P35372 whole entry, looked up): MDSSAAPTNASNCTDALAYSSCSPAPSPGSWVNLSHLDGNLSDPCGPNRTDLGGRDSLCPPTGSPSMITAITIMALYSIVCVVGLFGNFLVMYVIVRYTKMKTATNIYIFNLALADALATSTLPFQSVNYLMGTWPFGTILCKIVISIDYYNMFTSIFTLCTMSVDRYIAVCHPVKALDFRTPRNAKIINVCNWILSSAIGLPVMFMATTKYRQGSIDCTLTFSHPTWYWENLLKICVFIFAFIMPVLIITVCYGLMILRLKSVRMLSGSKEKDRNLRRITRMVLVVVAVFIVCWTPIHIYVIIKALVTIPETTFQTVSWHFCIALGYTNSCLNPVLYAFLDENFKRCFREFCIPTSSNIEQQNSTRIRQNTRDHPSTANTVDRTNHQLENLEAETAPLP
# T1 sequence (P41143 whole entry, looked up): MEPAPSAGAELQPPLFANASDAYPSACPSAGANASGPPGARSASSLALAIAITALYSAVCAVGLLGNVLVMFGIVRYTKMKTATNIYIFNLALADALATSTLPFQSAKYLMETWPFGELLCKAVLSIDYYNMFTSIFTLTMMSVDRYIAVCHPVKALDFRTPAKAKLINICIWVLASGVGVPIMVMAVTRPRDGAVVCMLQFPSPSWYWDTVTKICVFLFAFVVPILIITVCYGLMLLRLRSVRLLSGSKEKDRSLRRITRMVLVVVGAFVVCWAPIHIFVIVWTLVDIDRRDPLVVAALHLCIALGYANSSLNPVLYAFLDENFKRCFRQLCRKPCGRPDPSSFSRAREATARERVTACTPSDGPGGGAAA
# T1 sequence (P41145 whole entry, looked up): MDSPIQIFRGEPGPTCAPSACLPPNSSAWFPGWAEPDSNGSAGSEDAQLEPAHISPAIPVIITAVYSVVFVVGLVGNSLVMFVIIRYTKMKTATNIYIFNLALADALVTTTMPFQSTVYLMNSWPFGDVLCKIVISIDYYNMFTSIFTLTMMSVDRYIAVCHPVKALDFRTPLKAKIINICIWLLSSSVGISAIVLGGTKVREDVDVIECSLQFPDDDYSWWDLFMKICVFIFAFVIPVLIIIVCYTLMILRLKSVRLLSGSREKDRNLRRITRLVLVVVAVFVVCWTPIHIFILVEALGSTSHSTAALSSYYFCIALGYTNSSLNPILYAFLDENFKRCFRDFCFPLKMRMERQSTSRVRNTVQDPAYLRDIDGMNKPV
# [14] = system: Mus musculus; assay: Analgesic activity in Swiss-Webster mouse at 2 mg/kg, sc in presence of naloxone; type: functional, organism-based; design: dose 2 mg/kg
# Summary of the method: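 Mice were pretreated with naloxone, then given blocker 2 mg/kg sc. After 2 h, when the naloxone effect had ended, morphine analgesia was tested in the same animals (modified D'Amour–Smith). Counts are responders per 10 mice.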
# [15] = system: Mus musculus; assay: Inhibition of morphine sulfate-induced analgesic activity in Swiss-Webster mouse at 2 to 32 mg/kg, sc after 2 to 4 hrs; type: functional, organism-based
# Summary of the method: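 Male Swiss-Webster mice received the maleimide blocker sc at 2, 8 or 32 mg/kg (40% propylene glycol). Morphine sulfate dose-response was run after reaction time returned to control (2, 3 or 4 h). Morphine ED50 and 95% limits were taken by Litchfield–Wilcoxon, and curve slopes were compared.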
# [16] = target: T1, Opioid receptors; mu/kappa/delta; assay: Ratio of IC50 for opiate receptor (unknown origin) after 10 mins in presence of NaCl to IC50 for opiate receptor (unknown origin) after 10 mins
# Summary of the method: (§2)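 [3H]naloxone 1.5×10^-9 M bound to a brain homogenate (Pert–Snyder method as modified by Pasternak, with a preincubation step), 10 min incubation. Run with and without 100 mM NaCl. Stereospecific binding was defined with 1×10^-6 M levallorphan. IC50 is the concentration giving 50% inhibition of stereospecific binding, and the ratio is IC50 with NaCl over IC50 without.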
# [17] = system: Mus musculus; assay: Analgesic activity in Swiss-Webster mouse assessed as time required for sustainance of activity at 2 mg/kg, sc; type: functional; conditions: route subcutaneous
# [18] = target: T1, Opioid receptors; mu/kappa/delta; assay: Displacement of [3H]naloxone from opiate receptor (unknown origin) after 10 mins in presence of NaCl; summary of the method: as §2
# [19] = system: Mus musculus; assay: Analgesic activity in Swiss-Webster mouse assessed as time required for sustainance of activity at 20 mg/kg, sc; type: functional; conditions: route subcutaneous
# [20] = system: Mus musculus; assay: Analgesic activity in Swiss-Webster mouse assessed as time required for sustainance of activity at 0.81 mg/kg, sc; type: functional; conditions: route subcutaneous
# [21] = system: Mus musculus; assay: Inhibition of morphine sulfate-induced analgesic activity in Swiss-Webster mouse at 0.81 mg/kg, sc after 2.5 hrs; type: functional, organism-based; design: dose 0.81 mg/kg; summary of the method: as §1
# [22] = system: Mus musculus; assay: Inhibition of morphine sulfate-induced analgesic activity in Swiss-Webster mouse at 80 mg/kg, sc after 1 hr; type: functional, organism-based; design: dose 80 mg/kg; summary of the method: as §1
# [23] = system: Mus musculus; assay: Analgesic activity in Swiss-Webster mouse assessed as time required for sustainance of activity at 80 mg/kg, sc; type: functional; conditions: route subcutaneous
smiles,measurement,setting,value
O=C(CBr)Nc1cccc(CCCN2CC[C@]34CCCC[C@H]3[C@H]2Cc2ccc(O)cc24)c1,ED50,[1],> 100 mg/kg
same,Time,[2],1 h
same,inhibition,[3],Active
CCOC(=O)/C=C\C(=O)Nc1cccc(CCN2CC[C@]34CCCC[C@H]3[C@H]2Cc2ccc(O)cc24)c1,ED50,[1],2.3 mg/kg
same,Time,[4],3 h
same,inhibition,[5],Active
same,Time,[6],60 min
CCOC(=O)CCC(=O)Nc1ccc(CCCN2CC[C@]34CCCC[C@H]3[C@H]2Cc2ccc(O)cc24)cc1,ED50,[1],78.2 mg/kg
same,Time,[2],2 h
same,inhibition,[7],Active
same,Time,[6],30 min
CC(=O)Oc1ccc2c(c1)[C@@]13CCCC[C@H]1[C@@H](C2)N(CCCc1ccccc1N1C(=O)C=CC1=O)CC3,inhibition,[8],Active
same,ED50,[1],48.4 mg/kg
same,Time,[2],3 h
same,Time,[6],30 min
CC(=O)Oc1ccc2c(c1)[C@@]13CCCC[C@H]1[C@@H](C2)N(CCc1ccc(N2C(=O)C=CC2=O)cc1)CC3,ED50,[1],0.59 mg/kg
same,Time,[9],4 h
same,inhibition,[5],Active
same,Time,[6],30 min
CCOC(=O)CCC(=O)Nc1cccc(CCCN2CC[C@]34CCCC[C@H]3[C@H]2Cc2ccc(O)cc24)c1,ED50,[1],77.9 mg/kg
same,Time,[2],1 h
same,Time,[6],30 min
same,inhibition,[3],Active
CCOC(=O)CCC(=O)Nc1cccc(CCN2CC[C@]34CCCC[C@H]3[C@H]2Cc2ccc(O)cc24)c1,ED50,[1],6 mg/kg
same,Time,[10],3 h
same,inhibition,[11],Active
same,Time,[6],60 min
CCOC(=O)CCC(=O)Nc1ccccc1CCCN1CC[C@]23CCCC[C@H]2[C@H]1Cc1ccc(O)cc13,ED50,[1],> 100 mg/kg
same,Time,[2],2 h
same,inhibition,[7],Active
O=C1C=CC(=O)N1c1ccc(CCN2CC[C@]34CCCC[C@H]3[C@H]2Cc2ccc(O)cc24)cc1,Ratio ED50,[12],4
same,ED50,[1],1.1 mg/kg
same,IC50,[13],5.3 nM
same,Activity,[14],inactive
same,inhibition,[15],Active
same,inhibition,[5],Active
same,Ratio IC50,[16],> 10
same,Time,[6],30 min
same,Time,[17],2 h
same,IC50,[18],5.7 ×10⁻⁸ M
Br.CC1C2Cc3ccc(O)cc3C1(C)CCN2CCc1ccccc1 (stereo unspecified) [PHENAZOCINE HYDROBROMIDE],ED50,[1],0.53 mg/kg
same,Time,[6],30 min
CCOC(=O)/C=C/C(=O)Nc1cccc(CCN2CC[C@]34CCCC[C@H]3[C@H]2Cc2ccc(O)cc24)c1,ED50,[1],5.6 mg/kg
same,Time,[19],3 h
same,inhibition,[5],Active
same,Time,[6],60 min
O=C(CBr)Nc1ccc(CCN2CC[C@]34CCCC[C@H]3[C@H]2Cc2ccc(O)cc24)cc1,Ratio ED50,[12],4
same,ED50,[1],0.13 mg/kg
same,Time,[20],2.5 h
same,inhibition,[21],Active
same,Time,[6],30 min
CC(=O)Oc1ccc2c(c1)[C@@]13CCCC[C@H]1[C@@H](C2)N(CCCc1cccc(N2C(=O)C=CC2=O)c1)CC3,ED50,[1],> 100 mg/kg
same,Time,[2],2 h
same,inhibition,[7],Active
O=C1C=CC(=O)N1c1ccccc1CCN1CC[C@]23CCCC[C@H]2[C@H]1Cc1ccc(O)cc13,ED50,[1],> 100 mg/kg
same,inhibition,[22],Active
same,Time,[23],1 h
O=C1C=CC(=O)N1c1cccc(CCN2CC[C@]34CCCC[C@H]3[C@H]2Cc2ccc(O)cc24)c1,ED50,[1],11.4 mg/kg
same,Time,[19],2 h
same,inhibition,[5],Active
same,Time,[6],30 min
